According to ChEMBL document CHEMBL3526015, “Metabolism of the c-Fos/activator protein-1 inhibitor T-5224 by multiple human UDP-glucuronosyltransferase isoforms” (Drug Metab Dispos, 2011):

How the values were obtained:
[1] = molecular target: T1, UDP-glucuronosyltransferase 1A1 (Homo sapiens, UniProt P22309); assay: Drug level assessed as human UGT1A1-mediated compound formation from 5 to 50 uM T-5224 after 60 mins in presence of UDP-glucuronic acid by HPLC method; type: ADME; details: recombinant enzyme, 1 h
T1 sequence (P22309 whole entry): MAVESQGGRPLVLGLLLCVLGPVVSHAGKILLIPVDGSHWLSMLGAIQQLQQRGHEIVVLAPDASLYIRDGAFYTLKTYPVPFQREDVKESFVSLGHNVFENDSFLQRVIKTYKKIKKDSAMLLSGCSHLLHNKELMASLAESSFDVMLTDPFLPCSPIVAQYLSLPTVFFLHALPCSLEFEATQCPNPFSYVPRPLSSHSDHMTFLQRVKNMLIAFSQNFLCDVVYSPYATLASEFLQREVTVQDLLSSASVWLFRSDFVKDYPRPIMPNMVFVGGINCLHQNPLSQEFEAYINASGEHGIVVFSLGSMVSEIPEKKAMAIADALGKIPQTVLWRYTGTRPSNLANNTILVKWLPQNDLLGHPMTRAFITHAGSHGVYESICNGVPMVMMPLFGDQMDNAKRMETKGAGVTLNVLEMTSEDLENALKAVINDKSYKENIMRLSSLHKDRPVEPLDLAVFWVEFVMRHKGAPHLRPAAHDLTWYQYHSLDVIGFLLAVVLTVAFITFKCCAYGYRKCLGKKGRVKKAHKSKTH
Outline: (§1)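 Recombinant human UGT microsomes from baculovirus-infected insect cells, 0.1 mg protein/mL, in 50 mM Tris-HCl pH 7.5, 8 mM MgCl2, alamethicin. T-5224 in DMSO (2% v/v final). Preincubated 5 min at 37°C, started with 2 mM UDPGA, run 60 min at 37°C and stopped with acetonitrile. Glucuronides resolved by C18 HPLC with UV at 290 nm. Linearity was checked at 0.05–0.2 mg/mL protein and 10–60 min.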

[2] = molecular target: T2, UDP-glucuronosyltransferase 1A3 (Homo sapiens, UniProt P35503); assay: Drug level assessed as human UGT1A3-mediated compound formation from 5 to 50 uM T-5224 after 60 mins in presence of UDP-glucuronic acid by HPLC method; type: ADME; details: recombinant enzyme, 1 h; outline: as §1
T2 sequence (P35503 whole entry): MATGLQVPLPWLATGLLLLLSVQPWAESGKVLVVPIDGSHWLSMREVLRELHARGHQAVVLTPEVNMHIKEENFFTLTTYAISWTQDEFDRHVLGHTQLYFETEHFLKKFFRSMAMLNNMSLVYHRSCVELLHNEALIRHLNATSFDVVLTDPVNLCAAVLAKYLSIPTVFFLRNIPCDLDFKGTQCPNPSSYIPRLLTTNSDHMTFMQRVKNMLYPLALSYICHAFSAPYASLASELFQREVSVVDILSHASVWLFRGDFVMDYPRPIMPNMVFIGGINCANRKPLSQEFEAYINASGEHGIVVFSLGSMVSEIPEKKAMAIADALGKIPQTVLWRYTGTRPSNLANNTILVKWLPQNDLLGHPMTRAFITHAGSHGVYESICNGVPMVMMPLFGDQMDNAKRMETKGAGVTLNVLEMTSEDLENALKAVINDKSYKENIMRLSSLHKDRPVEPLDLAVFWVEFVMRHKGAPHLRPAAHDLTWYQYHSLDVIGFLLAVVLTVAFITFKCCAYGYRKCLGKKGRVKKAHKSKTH

[3] = molecular target: T3, UDP-glucuronosyltransferase 1A8 (Homo sapiens, UniProt Q9HAW9); assay: Drug level assessed as human UGT1A8-mediated compound formation from 5 to 50 uM T-5224 after 60 mins in presence of UDP-glucuronic acid by HPLC method; type: ADME; details: recombinant enzyme, 1 h; outline: as §1
T3 sequence (Q9HAW9 whole entry): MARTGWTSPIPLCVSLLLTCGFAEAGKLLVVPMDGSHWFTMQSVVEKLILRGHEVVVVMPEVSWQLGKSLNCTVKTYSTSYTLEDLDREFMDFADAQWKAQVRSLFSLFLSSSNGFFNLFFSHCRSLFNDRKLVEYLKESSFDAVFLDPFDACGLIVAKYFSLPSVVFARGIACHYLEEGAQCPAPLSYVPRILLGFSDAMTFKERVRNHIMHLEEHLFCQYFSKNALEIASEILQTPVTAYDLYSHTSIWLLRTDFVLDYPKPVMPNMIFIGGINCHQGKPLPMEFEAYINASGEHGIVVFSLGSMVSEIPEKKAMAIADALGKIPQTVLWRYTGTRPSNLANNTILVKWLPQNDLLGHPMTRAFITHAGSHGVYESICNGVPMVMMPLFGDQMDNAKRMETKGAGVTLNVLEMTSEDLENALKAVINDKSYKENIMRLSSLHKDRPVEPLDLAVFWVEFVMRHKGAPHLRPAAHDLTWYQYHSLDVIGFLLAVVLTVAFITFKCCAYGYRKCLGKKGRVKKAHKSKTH

[4] = molecular target: T1, UDP-glucuronosyltransferase 1A1; assay: Drug level assessed as human UGT1A1-mediated compound formation from 5 to 50 uM T-5224 after 10 to 60 mins in presence of UDP-glucuronic acid by HPLC method; type: ADME; details: recombinant enzyme; outline: as §1
[5] = molecular target: T2, UDP-glucuronosyltransferase 1A3; assay: Drug level assessed as human UGT1A3-mediated compound formation from 5 to 50 uM T-5224 after 10 to 60 mins in presence of UDP-glucuronic acid by HPLC method; type: ADME; details: recombinant enzyme; outline: as §1
[6] = molecular target: T3, UDP-glucuronosyltransferase 1A8; assay: Drug level assessed as human UGT1A8-mediated compound formation from 5 to 50 uM T-5224 after 10 to 60 mins in presence of UDP-glucuronic acid by HPLC method; type: ADME; details: recombinant enzyme; outline: as §1
[7] = molecular target: T1, UDP-glucuronosyltransferase 1A1; assay: Drug level assessed as human UGT1A1-mediated compound formation from 5 to 50 uM T-5224 after 60 mins in presence of UDP-glucuronic acid using 0.05 to 0.2 mg/ml by HPLC method; type: ADME; details: recombinant enzyme, 1 h; outline: as §1
[8] = molecular target: T2, UDP-glucuronosyltransferase 1A3; assay: Drug level assessed as human UGT1A3-mediated compound formation from 5 to 50 uM T-5224 after 60 mins in presence of UDP-glucuronic acid using 0.05 to 0.2 mg/ml by HPLC method; type: ADME; details: recombinant enzyme, 1 h; outline: as §1
[9] = molecular target: T3, UDP-glucuronosyltransferase 1A8; assay: Drug level assessed as human UGT1A8-mediated compound formation from 5 to 50 uM T-5224 after 60 mins in presence of UDP-glucuronic acid using 0.05 to 0.2 mg/ml by HPLC method; type: ADME; details: recombinant enzyme, 1 h; outline: as §1
[10] = system: Liver microsome; assay: Drug level in pooled human liver microsomes treated with T-5224 assessed as compound formation in presence of UDPGA by LC-MS/MS method; type: ADME
[11] = system: Liver microsome; assay: Drug level in pooled human liver microsomes treated with 10 uM T-5224 assessed as compound formation after 10 mins by HPLC method; type: ADME
Outline: (§2)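 Pooled human liver microsomes at 0.5 mg protein/mL, or pooled intestinal microsomes at 0.25 mg/mL, in 50 mM Tris-HCl pH 7.5, 8 mM MgCl2, alamethicin, with 2 mM UDPGA. T-5224 at 10 μM, 10 min at 37°C after 5 min preincubation; stopped with acetonitrile. HPLC with UV at 290 nm. Linearity was tested over 0.1–1.0 mg/mL protein and 5–30 min.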

[12] = Drug level in pooled human intestinal microsomes treated with 10 uM T-5224 assessed as compound formation after 10 mins by HPLC method; type: ADME, Intestine, Microsome; outline: as §2
[13] = system: Liver microsome; assay: Drug level in pooled human liver microsomes treated with 10 uM T-5224 assessed as compound formation after 5 to 30 mins by HPLC method; type: ADME; outline: as §2
[14] = Drug level in pooled human intestinal microsomes treated with 10 uM T-5224 assessed as compound formation after 5 to 30 mins by HPLC method; type: ADME, Intestine, Microsome; outline: as §2
[15] = system: Liver microsome; assay: Drug level in pooled human liver microsomes treated with 10 uM T-5224 assessed as compound formation after 10 mins using 0.1 to 1.0 mg/ml microsomal protein content by HPLC method; type: ADME; outline: as §2
[16] = Drug level in pooled human intestinal microsomes treated with 10 uM T-5224 assessed as compound formation after 10 mins using 0.1 to 1.0 mg/ml microsomal protein content by HPLC method; type: ADME, Intestine, Microsome; outline: as §2

Drug metabolism [1]: metabolite_detected
Drug metabolism [2]: metabolite_detected
Drug metabolism [3]: metabolite_detected
Drug metabolism [4]: Dose-dependent effect
Drug metabolism [5]: Dose-dependent effect
Drug metabolism [6]: Dose-dependent effect
Drug metabolism [7]: Dose-dependent effect
Drug metabolism [8]: Dose-dependent effect
Drug metabolism [9]: Dose-dependent effect
Drug metabolism [10]: metabolite_detected
Drug metabolism [11]: metabolite_detected
Drug metabolism [12]: metabolite_detected
Drug metabolism [13]: Dose-dependent effect
Drug metabolism [14]: Dose-dependent effect
Drug metabolism [15]: Dose-dependent effect
Drug metabolism [16]: Dose-dependent effect
SMILES: O=C(O)CCc1cc(C(=O)c2ccc(OC3CCCC3)cc2O)ccc1OCc1ccc2c(O[C@@H]3O[C@H](C(=O)O)[C@@H](O)[C@H](O)[C@H]3O)noc2c1
